Publication PMC4569680 (Advances in Therapy, 2015)
Like-named read-outs stand apart in the source and are kept apart here. Marks after values point to notes of the source that are not given here. Blank lines part the entries; values can stand above or below the molecule they belong to.

What was measured:
[1] = cited from earlier work
[2] = tested on: Japanese patients with T2DM; test: Urinary glucose excretion; type: in vivo, human; conditions: for mean change from baseline in UGE0–24h: Day 1
Procedure, shortened: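 Urine was collected in timed intervals (0–2 through 13–24 h) on Days 0, 1 and 16, and as 0–24 h pools on Days 2–6, 15, 17 and 18. Dosing was 25–400 mg or placebo QD on Day 1 and Days 3–16. Change from the Day 0 single-blind placebo baseline was determined on each collection day.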

[3] = type: in vivo, human; conditions: for AR (accumulation ratio): AUC0–24h Day 16 / AUC0–24h Day 1, mean (SD)
Procedure, shortened: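 Patients received 25–400 mg QD or placebo on Day 1 and Days 3–16, fasted overnight, with a standardized breakfast within 10 min. Venous blood was drawn at 0, 0.5, 1, 1.5, 2, 3, 4, 6, 8 and 12 h on Days 1 and 16, and before breakfast on Days 2, 17 and 18. Drug was measured by HPLC-MS/MS, range 1–2000 ng/mL. AR = AUC0–24h Day 16/Day 1; linearity factor = AUC0–24h Day 16/AUC0–∞ Day 1.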

[4] = tested on: Japanese patients with T2DM; test: Volume-related safety; type: in vivo, human
Procedure, shortened: (§1)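 Volume-related safety was followed as changes from baseline in blood and urinary laboratory parameters: urine volume, sodium excretion, urine and serum osmolality, and hematocrit. Vital signs covered blood pressure, pulse rate and body temperature. Patients received 25–400 mg QD or placebo on Day 1 and Days 3–16 with standardized meals. Urine was collected in timed intervals or 0–24 h pools.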

[5] = tested on: Japanese patients with T2DM; test: Adverse events; type: in vivo, human
[6] = tested on: Japanese patients with T2DM; test: Urinary electrolyte excretion in 24 hours; type: in vivo, human
Procedure, shortened: as §1

[7] = tested on: Japanese patients with T2DM; test: Renal threshold for glucose excretion; type: in vivo, human; conditions: Days 1 and 16, versus baseline Day 0
Procedure, shortened: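 RTG was calculated post hoc for Days 0, 1 and 16 from measured plasma glucose, UGE and estimated glomerular filtration rate. Day 0 was a single-blind placebo baseline after an overnight fast; standardized meals were given at about 0, 4.5 and 10.5 h post-dose.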

[8] = 24-h urinary excretion rate of unchanged canagliflozin; type: in vivo, human; conditions: for Urinary excretion rate: mean (SD)
Procedure, shortened: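 Urine was collected 0–24 h on Days 1 and 16 during once-daily dosing at 25, 100, 200 or 400 mg, given on Day 1 and Days 3–16 between 8:00 and 9:00 a.m. A standardized breakfast followed within 10 min. Unchanged drug was measured by solid-phase extraction and HPLC-MS/MS with a 13C6-labelled internal standard. The validated range was 1–2000 ng/mL.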

[9] = 25 mg QD repeated dose, Day 16, mean (SD), n = 12
[10] = 25 mg single dose, Day 1, mean (SD), n = 12
[11] = 100 mg QD repeated dose, Day 16, mean (SD), n = 12
[12] = 100 mg single dose, Day 1, mean (SD), n = 12
[13] = 200 mg QD repeated dose, Day 16, mean (SD), n = 14
[14] = 200 mg single dose, Day 1, mean (SD), n = 14
[15] = 400 mg QD repeated dose, Day 16, mean (SD), n = 13
[16] = 400 mg single dose, Day 1, mean (SD), n = 13
[17] = canagliflozin groups pooled, 2 cases in 2 of 51 patients

Compound: NS(=O)(=O)c1cc2c(cc1Cl)N=CNS2(=O)=O [chlorothiazide]
- persistence of diuretic effects [1]: about 1 week

- AUC0–24h [3, 9]: 1556 (387) ng·h/mL
- C max [3, 9]: 263 (91) ng/mL
- t 1/2 [3, 9]: 14.21 (7.46) h
- t max ([3]; 25 mg QD repeated dose, Day 16, median [min–max], n = 12): 1.0 [1.0–3.0] h
- AUC0–24h [3, 10]: 1295 (240) ng·h/mL
- C max [3, 10]: 248 (55) ng/mL
- t 1/2 [3, 10]: 10.70 (1.76) h
- t max ([3]; 25 mg single dose, Day 1, median [min–max], n = 12): 1.0 [1.0–2.0] h
- AR (accumulation ratio) ([3]; 25 mg, n = 12): 1.19 (0.12)
- AUC0–24h [3, 11]: 6635 (1367) ng·h/mL
- C max [3, 11]: 1136 (330) ng/mL
- t 1/2 [3, 11]: 11.81 (3.22) h
- t max ([3]; 100 mg QD repeated dose, Day 16, median [min–max], n = 12): 1.0 [1.0–1.5] h
- AUC0–24h [3, 12]: 5468 (899) ng·h/mL
- C max [3, 12]: 1126 (228) ng/mL
- t 1/2 [3, 12]: 10.22 (1.89) h
- t max ([3]; 100 mg single dose, Day 1, median [min–max], n = 12): 1.0 [1.0–1.5] h
- AR (accumulation ratio) ([3]; 100 mg, n = 12): 1.21 (0.12)
- t 1/2 ([3]; 200 mg QD repeated dose, Day 16, mean (SD), n = 13): 16.16 (5.87)^c h
- AUC0–24h [3, 13]: 16,716 (5464) ng·h/mL
- C max [3, 13]: 2688 (805) ng/mL
- t max ([3]; 200 mg QD repeated dose, Day 16, median [min–max], n = 14): 1.3 [1.0–1.5] h
- AUC0–24h [3, 14]: 11,991 (3042) ng·h/mL
- C max [3, 14]: 2304 (539) ng/mL
- t 1/2 [3, 14]: 13.26 (4.96) h
- t max ([3]; 200 mg single dose, Day 1, median [min–max], n = 14): 1.0 [1.0–1.5] h
- AR (accumulation ratio) ([3]; 200 mg, n = 14): 1.38 (0.17)
- t 1/2 ([3]; 400 mg QD repeated dose, Day 16, mean (SD), n = 12): 15.76 (5.56)^d h
- AUC0–24h [3, 15]: 30,766 (7916) ng·h/mL
- C max [3, 15]: 5236 (1123) ng/mL
- t max ([3]; 400 mg QD repeated dose, Day 16, median [min–max], n = 13): 1.0 [1.0–1.5] h
- AUC0–24h [3, 16]: 21,836 (4983) ng·h/mL
- C max [3, 16]: 5028 (1733) ng/mL
- t 1/2 [3, 16]: 12.15 (2.34) h
- t max ([3]; 400 mg single dose, Day 1, median [min–max], n = 13): 1.0 [1.0–3.0] h
- AR (accumulation ratio) ([3]; 400 mg, n = 13): 1.42 (0.29)
- mean accumulation ratios (ARs) ([3]; AUC0–24h Day 16 / AUC0–24h Day 1, across doses 25–400 mg): 1.19–1.42
- linearity factors ([3]; AUC0–24h Day 16 / AUC0–∞ Day 1, any dose (25, 100, 200, 400 mg)): ~1
- elimination half-life (t 1/2) ([3]; Day 1, across doses 25–400 mg): 10.22 to 13.26 h
- elimination half-life (t 1/2) ([3]; Day 16, across doses 25–400 mg): 11.81 to 16.16 h
- t max ([3]; Day 16, across doses 25–400 mg): 1.0 to 1.3 h
- plasma concentration reaches steady state ([3]; repeated QD dosing from Day 3, all doses): ≤ 7 days
- urinary sodium excretion ([6]; Day 1, reversed within a week): transient nominal increase
- urinary excretion of electrolytes (potassium, chloride, calcium, magnesium, inorganic phosphorus) ([6]; canagliflozin-treated groups compared with the placebo group): No remarkable changes were observed
- Urinary excretion rate ([8]; 25 mg QD repeated dose, Day 16, 0–24 h, n = 12): 0.599 (0.183) %
- Urinary excretion rate ([8]; 25 mg single dose, Day 1, 0–24 h, n = 12): 0.387 (0.070) %
- Urinary excretion rate ([8]; 100 mg QD repeated dose, Day 16, 0–24 h, n = 12): 0.641 (0.204) %
- Urinary excretion rate ([8]; 100 mg single dose, Day 1, 0–24 h, n = 12): 0.384 (0.084) %
- Urinary excretion rate ([8]; 200 mg QD repeated dose, Day 16, 0–24 h, n = 14): 0.614 (0.195) %
- Urinary excretion rate ([8]; 200 mg single dose, Day 1, 0–24 h, n = 14): 0.424 (0.107) %
- Urinary excretion rate ([8]; 400 mg QD repeated dose, Day 16, 0–24 h, n = 13): 0.495 (0.153) %
- Urinary excretion rate ([8]; 400 mg single dose, Day 1, 0–24 h, n = 13): 0.385 (0.097) %
- 24-h urinary excretion rate of unchanged canagliflozin ([8]; Day 1, means at each dose): approximately 0.4%
- 24-h urinary excretion rate of unchanged canagliflozin ([8]; Day 16, means at each dose): 0.5–0.6%
Compound: Cc1ccc([C@@H]2O[C@H](CO)[C@@H](O)[C@H](O)[C@H]2O)cc1Cc1ccc(-c2ccc(F)cc2)s1 [Canagliflozin]
- UGE after the last administration ([2]; 24–48 and 48–72 h after the last administration, ≥100 mg): increase in UGE was detected
- mean change from baseline in UGE0–24h ([2]; 25-mg group): approximately 60 g/day
- mean change from baseline in UGE0–24h ([2]; 100–400-mg groups): 80 to 110 g/day
- 24-h urine volume ([4]; Day 1, canagliflozin groups): slightly increased
- change in urine osmolality over time from baseline ([4]; Day 1, canagliflozin-treated groups): trend toward an increase
- pulse rate and incidence of orthostatic hypotension ([4]; data not shown): No increases were observed
- hematocrit level ([4]; during the study period): remained unchanged
- serum osmolality ([4]; during the treatment period): maintained constant
- mean systolic and diastolic blood pressures ([4]; groups that received ≥100 mg): tended to decrease
- nasopharyngitis, patients with AE ([5]; canagliflozin groups pooled, 1 case in 1 of 51 patients): 2.0%
- dizziness, patients with AE [5, 17]: 3.9%
- toothache, patients with AE [5, 17]: 3.9%
- urine ketone body present, patients with AE ([5]; canagliflozin groups pooled, 3 cases in 3 of 51 patients): 5.9%
- anemia, patients with AE ([5]; canagliflozin groups pooled, 4 cases in 4 of 51 patients): 7.8%
- diarrhea, patients with AE ([5]; canagliflozin groups pooled, 6 cases in 5 of 51 patients): 9.8%
- occult blood positive, patients with AE ([5]; canagliflozin groups pooled, 14 cases in 12 of 51 patients): 23.5%
- urinary ketones observed ([5]; canagliflozin-treated groups, all mild): 3 patients
- urinary ketones observed ([5]; dose of 200 mg): 2 cases
- urinary ketones observed ([5]; dose of 400 mg): 1 case
- tolerability ([5]; short-term study, patients with T2DM, 25–400 mg): well tolerated
- AEs related to skin disorders ([5]; whole study): not observed
- RTG0–24h [7]: decreased
